From paper PMC5472370 (ACS Omega, 2017)

What was measured:
[1] = target: T1, mature BACE1 ectodomain (Homo sapiens, UniProt P56817); assay: SPR binding to immobilized WT BACE1
In short: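 Mature ectodomain and a neutravidin reference were amine-coupled on CM7 chips; runs at 25 °C. Running buffers: HBS-N pH 7.4, or 10 mM NaOAc pH 4.5 with 150 mM NaCl; both with 0.05% Tween 20 and 5% DMSO. Injections 30 s at 30 µL/min, with DMSO correction over 2.5–6.5%. Screened at 0.25 mM in duplicate (forward and reverse order) against BACE1, neutravidin and a blank spot. Top 10% retested over 0.03–0.500 mM (8 points, 1.5-fold).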

[2] = target: T1, mature BACE1 ectodomain; assay: SPR competition with OM99-2; conditions: binding before and after OM99-2 injection, pH 4.5
In short: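 Run at pH 4.5 on immobilized wild-type ectodomain: 10 mM NaOAc, 150 mM NaCl, 0.05% Tween 20, 5% DMSO, 25 °C. Fragments injected before and after an injection of the peptide inhibitor OM99-2; binding responses compared. Concentration series 0.03, 0.06, 0.13, 0.25 and 0.50 mM.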

[3] = target: BACE1 D32N mutant (Homo sapiens, UniProt P56817, D93N); assay: SPR binding to BACE1 D32N mutant; conditions: BACE1 D32N catalytic-site mutant
In short: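 Catalytic-site D32N ectodomain (residues −16 to 393, C-terminal His- plus StrepII-tag), expressed in and purified from E. coli. Amine-coupled to a CM7 chip and run under conditions similar to wild type: 25 °C, 30 s injections at 30 µL/min, DMSO solvent correction. Concentration series 0.03, 0.06, 0.13, 0.25 and 0.50 mM.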

[4] = target: T1, mature BACE1 ectodomain; assay: WaterLOGSY ligand-observed NMR binding; conditions: 30-fold excess of ligand, performed once
In short: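 Ligand-observed NMR on 5 µM mature ectodomain with 0.15 mM ligand (1:30 protein/ligand, ligand from 100 mM DMSO-d6 stock) and D2O added. Recorded at 27 °C on a 600 MHz spectrometer with cryoprobe. Both 1D 1H and WaterLOGSY spectra acquired: 32K points, 14 ppm sweep width, 128 scans. Run at physiological pH, then repeated at acidic pH.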

BACE1 D32N mutant, sequence (P56817 46-454 D93N): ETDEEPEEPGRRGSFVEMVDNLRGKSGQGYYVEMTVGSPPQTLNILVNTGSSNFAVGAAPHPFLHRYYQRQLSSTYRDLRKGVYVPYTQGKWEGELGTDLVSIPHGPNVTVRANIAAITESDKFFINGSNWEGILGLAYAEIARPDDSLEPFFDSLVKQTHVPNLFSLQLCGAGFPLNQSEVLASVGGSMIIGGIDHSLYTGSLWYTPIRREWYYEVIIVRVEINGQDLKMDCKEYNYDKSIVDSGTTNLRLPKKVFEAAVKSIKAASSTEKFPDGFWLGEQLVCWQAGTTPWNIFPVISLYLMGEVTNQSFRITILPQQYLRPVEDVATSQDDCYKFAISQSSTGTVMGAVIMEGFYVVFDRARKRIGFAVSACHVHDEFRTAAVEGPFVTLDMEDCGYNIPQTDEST
T1 sequence (P56817 46-454 limits assumed): as the sequence (P56817 46-454 D93N) above, with N48D counted along it

Row | SPR OM99-2 competition [2] | SPR D32N binding [3] | SPR binding to WT BACE1 (mature BACE1 ectodomain) ([1]; pH not stated) | WaterLOGSY signal at pH 4.5 ([4]; pH 4.5) | SMILES | SPR binding at pH 4.5 ([1]; WT BACE1, pH 4.5) | WaterLOGSY signal at pH 7.5 [4]
1 | reduced binding | bound |  |  | CN(C)c1nc(N2CCCC2)nc2ccccc12 [Compound 12, N,N-Dimethyl-2-pyrrolidin-1-yl-quinazolin-4-amine] |  | clear positive
2 | drastically reduced | lost binding | bound strongly | strong positive | CC1(c2ccccc2)COCC(N)=N1 (centres unmarked) [Compound 14, 5-Methyl-5-phenyl-2,6-dihydro-1,4-oxazin-3-amine] |  | 

Row | SMILES | SPR OM99-2 competition [2] | SPR D32N binding [3] | SPR binding to WT BACE1 (mature BACE1 ectodomain) ([1]; pH not stated) | WaterLOGSY signal at pH 4.5 ([4]; pH 4.5) | SPR binding at pH 4.5 ([1]; WT BACE1, pH 4.5) | WaterLOGSY signal at pH 7.5 [4]
3 | Brc1cc2c(N3CCNCC3)nccn2c1 [Compound 10, 7-Bromo-1-piperazin-1-yl-pyrrolo[1,2-a]pyrazine] | bound | bound |  |  | nonspecific binding | clear positive
